The series in a line: Toxicity liver stage against HepG2, at 10uM. It is filed as cell-based. Also on record: test concentration 10 uM, cell line HepG2-A16-CD81EGFP. The conditions noted are these: human, HepG2-A16-CD81EGFP cells; read-out: INHIBITION
In short, it runs like this:
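Uninfected HepG2-A16-CD81EGFP cells, 3 × 10^3 per well, 1536-well, plated on prespotted compound at 10 μM final, parasite-free screening media added to match infected plates; puromycin 10 μM positive, DMSO 0.5% negative; run in parallel with 48 h PbLuc assay at 37 °C, 5% CO2; viability by CellTiter-Glo luminescence, normalized to controls.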
`Cc1cc(C)nc(N2CCCC(C(=O)Nc3n[nH]c(C(C)C)n3)C2)n1` (stereo not drawn): the cytotoxicity at 10 µM was 8.04%. Next, `CCc1cnc(N2CCC3(CCN(CC)C3=O)CC2)nc1`: 1.61%. Next, `CNC(=O)N1CCC2(CC1)CN(C)c1ccc(F)cc12`: -4.78%; `c1ccc(NCc2cn3c(n2)CN(Cc2ccoc2)CC3)nc1`: 10.4%; `CCOCC1CN(CCOCc2ccccc2)Cc2c1cnn2C` (stereo not drawn): -132%. Next, `Fc1cnc(N2CCOCC3(CCCN(c4cnccn4)C3)C2)nc1` (stereo not drawn): 10.6%; `CCN1C(=O)[C@]2(CC[C@@H]3CN(C(=O)NCC(C)C)C[C@@H]32)N=C1C`: 9.16%.

With `Cc1cc(O)c(OCC(=O)/N=c2\[nH]c(C)cs2)cn1`, the cytotoxicity at 10 µM worked out at 6.36%.

As for `CN(C(=O)c1ccccn1)c1nnc(C2CCOC2)s1` (stereo not drawn), the cytotoxicity at 10 µM is 0.07%. With `CN(C)Cc1cc(C2CCCN(S(=O)(=O)c3cccc(Cl)c3)C2)nn1C` (stereo not drawn), the cytotoxicity at 10 µM was 0.288%. Regarding `CCn1cc(-c2nccnc2C2CCCN(C(C)=O)C2)cn1` (stereo not drawn), the cytotoxicity at 10 µM was -6.03%.

With `c1cc(C2CCCN2CC2CC2)n[nH]1` (stereo not drawn), the cytotoxicity at 10 µM is -1.75%. In the case of `CNC(=O)c1cn[nH]c1C1CCN(Cc2sccc2C)C1` (stereo not drawn) it was -21.2%; in that of `c1cnc(-c2cnc(N3CCCCC3)nc2C2CCCO2)cn1` (stereo not drawn), -7.16%; in that of `Cc1n[nH]cc1C(=O)N1CCCC(c2cccc(-n3ccnc3)n2)C1` (stereo not drawn), -9.69%. Next, `O=C(NC1CC1)c1cc(C(F)(F)F)cc(C(F)(F)F)n1`: 6%; `COc1ccc(C2(c3nc(-c4cnn(C)c4)no3)CCOCC2)cc1`: 11.4%; `Cc1ccc(NC(=O)N2CCC(CO)(Nc3ccccc3)CC2)cc1`: -0.405%.

As for `CCOc1nnc(CN2CCC(c3cc4ccccc4[nH]3)CC2)s1`, the cytotoxicity at 10 µM worked out at 20.6%. Next, `N#CC1(C(=O)N2CCOC(c3ccc(F)cc3)C2)CCCCC1` (stereo not drawn): 3.85%. In the case of `Cc1nc(CNc2ccccc2CCC(F)(F)F)cs1` it was -8.47%; in that of `O=C(CC1CCCCC1)N1CCC(O)(C(F)(F)F)C1` (stereo not drawn), -6.58%; in that of `CNC(=O)Cc1noc(-c2cc3c(s2)CCCC3)n1`, 0.403%. Next, `N#CCCCS(=O)(=O)NC1(c2cccc(Br)c2)CC1`: 2.99%; `N#CC1COCCN1S(=O)(=O)c1ccc2c(c1)CCC2` (stereo not drawn): 4.53%; `CCOc1ccc(CC(=O)N(CCC(=O)OC)CC2CCCO2)cc1` (stereo not drawn): 5.04%. In the case of `O=C(NCC1(c2ccc(F)cc2)CCCC1)N1CCOC(CO)C1` (stereo not drawn), the cytotoxicity at 10 µM was 0.323%. Take `COC(=O)c1ccc(NC(=O)CCc2ccco2)cc1`: the cytotoxicity at 10 µM was -10.5%.

As for `CCCS(=O)(=O)N1CCCN(CCCOC)CC1`, the cytotoxicity at 10 µM amounted to 7.53%. In the case of `O=C(NCC1CCC1)c1ccnc(-n2ccnc2)c1`, the cytotoxicity at 10 µM is -3.67%. As to `COc1ccccc1N1CCN(CC(=O)NC(C)c2ccco2)CC1` (stereo not drawn), the cytotoxicity at 10 µM was -2.58%. For the compound `Cc1cc(NC(=O)N2CCCC(CO)C2)nn1-c1ccccc1Cl` (stereo not drawn), the cytotoxicity at 10 µM was found to be 8.23%.

On to `CC(C)c1noc(OCC(=O)N(C)C(C)C)n1`, for which the cytotoxicity at 10 µM was -12.6%. In the case of `NC(=O)CCNC(=O)Cc1cccc(I)c1` it was -1.08%. `O=C(CNc1cccc2c1CCCC2)Nc1ccccc1Br`: the cytotoxicity at 10 µM is 11.4%.

With `Cc1nn(C)c(N(C)C)c1CNCc1cccc(Cn2cccn2)c1`, the cytotoxicity at 10 µM came to 1.88%. For the compound `CC(C)c1ccc(CS(=O)(=O)CC(=O)NCc2ccccc2F)cc1`, the cytotoxicity at 10 µM was 8.31%. Regarding `Cc1cc(C)n(CC2CN(CC(=O)Nc3cccnc3)CCO2)n1` (stereo not drawn), the cytotoxicity at 10 µM is -3.1%. For the compound `O=C(c1csc(-c2ncccn2)n1)N1CCN(C2CCCC2)CC1`, the cytotoxicity at 10 µM stood at 4.87%.

Turning to `Cc1cccc(S(=O)(=O)N2CSCC2C(=O)NCC2CC2)c1` (stereo not drawn), the cytotoxicity at 10 µM was -6.14%. Take `COc1cccc2c1N(Cc1nc(C3CC3)no1)CCC2`: the cytotoxicity at 10 µM turned out to be 11.2%.

`Cc1ncccc1C(=O)Nc1ccc2ccn(CCN(C)C)c2c1`: the cytotoxicity at 10 µM worked out at 4.08%. For the compound `CCS(=O)(=O)CC(C)NC(=O)N(C)Cc1cc(Cl)cn1C` (stereo not drawn), the cytotoxicity at 10 µM was -1.04%.

`Cc1nc(C(NC(=O)C2CCCC2)c2ccccc2F)no1` (stereo not drawn): the cytotoxicity at 10 µM was -3.79%.

Consider `O=C(C[S+]([O-])Cc1ccccc1F)N1CCc2sccc2C1` (stereo not drawn), for which the cytotoxicity at 10 µM was -8.02%.

On to `CNS(=O)(=O)CC(=O)N(Cc1ccccc1)c1ccc(C)cc1`, for which the cytotoxicity at 10 µM is 2.53%.

With `CC(C)CN1C(=O)C2(CCCC2)NC12CCSCC2`, the cytotoxicity at 10 µM was -135%. `O=C(c1ccc[nH]1)N(Cc1ccc(O)cc1)CC1CC1`: the cytotoxicity at 10 µM stood at 8.43%. In the case of `COCCCNC(=O)Cn1nnc(-c2cc3ccccc3o2)n1` it was 6.43%. For the compound `O=C(CN1CCOc2ccc(Cl)cc21)NCc1ncc[nH]1`, the cytotoxicity at 10 µM was -0.307%. Consider `N#CCCN(CC(F)(F)F)C(=O)c1cc(-n2cccn2)ccn1`, for which the cytotoxicity at 10 µM amounted to 8.93%. Consider `COCCN1CCN(c2ccc(CN(C)C)cn2)CC1`, for which the cytotoxicity at 10 µM is -7.41%. Next, `N#Cc1ccc(OC2CCN(C(=O)COCC3CCCO3)CC2)cc1` (stereo not drawn): 12.9%. In the case of `CCc1noc(CN(C)C(=O)COc2cccc(Cl)c2C)n1` it was 3.86%. As for `CCN(CC)CCCN1CCC(NC(=O)OC(C)(C)C)CC1`, the cytotoxicity at 10 µM is 5%. Consider `CS(=O)(=O)CC1(CNc2ccc(C#N)c(C(F)(F)F)c2)CC1`, for which the cytotoxicity at 10 µM came to 9.95%. Next, `Cc1nc(CC(C)C)sc1C(=O)N1CCC1`: 15.8%; `O=C(NCCNS(=O)(=O)c1ccc2c(c1)CCCC2)c1ccoc1`: 0.743%; `CC(NCc1ccncc1)c1cc(F)ccc1N1CCN(C)CC1` (stereo not drawn): -2.98%. As for `CC(=O)N1CC[C@H]2OCC[C@@H](C(=O)Nc3cccnc3C)[C@H]2C1`, the cytotoxicity at 10 µM was determined as 0.0861%.

Regarding `Cc1ncc(-c2ccnc(N3CC[C@H](O)C3)n2)c(-c2cccnc2)n1`, the cytotoxicity at 10 µM is -8.49%. In the case of `Cn1nccc1C(=O)N1CCOC(Cc2ccc(F)cc2)C1` (stereo not drawn) it was 5.08%. Take `CC(C)c1nc(CN(C)Cc2ccc(O)c(C(=O)O)c2)cs1`: the cytotoxicity at 10 µM was -4.24%. In the case of `Cc1cccc2c1nc(COCC(=O)O)n2-c1ccc(N)nc1` it was 1.77%; in that of `Cc1cc(NCCc2c[nH]cn2)nc(-c2cccnc2)n1`, 2.49%. Next, `CCN1CCCC(CN2CCn3nc(CNC(=O)N(C)C)cc3C2)C1` (stereo not drawn): -2.96%; `Cc1nc(-c2ccccc2)c(C(=O)N2CCC3(CC(=O)NC3=O)C2)s1` (stereo not drawn): -3.89%; `COCc1cn(C2CCN(C(=O)c3ccc(F)c(C)c3)CC2)nn1`: -0.723%. Next, `Cc1c(C)c(C)c2[nH]c(-c3cn(C4CCNCC4)nn3)nc2c1C`: -0.966%; `Cc1[nH]c(=O)[nH]c(=O)c1CN1CCCC(CCc2ccc(F)cc2F)C1` (stereo not drawn): -1.64%; `CN1CCN(C(=O)c2ccnc(N3CCOC(C(F)(F)F)C3)c2)CC1` (stereo not drawn): -11.4%. On to `CCc1ccc(CN2CCNC(C(=O)N3CCN(C)CC3)C2)nc1` (stereo not drawn), for which the cytotoxicity at 10 µM amounted to 7.68%.

As to `CCC(=O)N1CCCC(Cn2cc(-c3ccc(F)cc3)nn2)C1` (stereo not drawn), the cytotoxicity at 10 µM is 2.89%.

`COc1cccc(OCC(=O)N2CCC3(CC2)[C@H](O)C[C@@H]3OC)c1`: the cytotoxicity at 10 µM turned out to be 0.866%. `CC(C)N1CCCC(C(=O)NC(C)(C)c2nnc(N)s2)C1` (stereo not drawn): the cytotoxicity at 10 µM was -2.4%. With `CC(=O)N[C@@H]1CN(Cc2ccc(F)cc2F)C[C@H]1c1ccc(C)o1`, the cytotoxicity at 10 µM stood at 6.39%.

With `C[C@@H]1CN(Cc2cc3ccccc3n2C)CC[C@]1(C)O`, the cytotoxicity at 10 µM was determined as 8.35%.

In the case of `NC(=O)c1ccc(OCCCN2C[C@H](C3CC3)[C@@H](N)C2)cc1`, the cytotoxicity at 10 µM is -0.517%. In the case of `Cn1c(Cn2cccn2)nnc1C1CCCN(c2ccncc2F)C1` (stereo not drawn) it was -0.773%; in that of `CNCc1cc(F)ccc1Oc1ccc(F)cc1F`, -11%. Take `CNC(=O)NC(=O)C(C)N(C)CCCc1cc(-c2ccccc2)no1` (stereo not drawn): the cytotoxicity at 10 µM was -11.6%. Next, `O=C(c1ccc2c(c1)CCCC2)N1CCN(c2cnccn2)CC1`: -1.95%; `Cc1cc2n(n1)CC(CNCc1ccc(-n3ccnc3C)nc1)CN2` (stereo not drawn): -11.7%. Take `COc1ccccc1C(O)CNC(=O)Nc1cccnc1OC` (stereo not drawn): the cytotoxicity at 10 µM is -14.7%. Next, `Cc1nc(C2CCCN2C(=O)c2ccc3c(c2)nc(C)n3C)no1` (stereo not drawn): -9.62%; `CCn1cnnc1CNC(=O)N1CCC(C)CC1`: 2.64%. Take `Cc1nc(C2CCCN2C(=O)Cn2cncn2)no1` (stereo not drawn): the cytotoxicity at 10 µM was -2.51%. `Cc1cnn(CC2CCCCN2C(=O)c2cnc3n[nH]c(C)c3c2)c1` (stereo not drawn): the cytotoxicity at 10 µM was -26.2%. Next, `CCc1nc(CN2CCCN(C(=O)C3CCC3)CC2)cs1`: 5.41%; `CCOc1ccnc(N2CCN(C(=O)c3cccc(C#N)c3)CC2)n1`: -3.34%. `CC(C)(C)c1nnc(CN2CCn3c(nnc3C3CC3)C2)o1`: the cytotoxicity at 10 µM turned out to be 4.45%. Regarding `COCC1CN(Cc2cc(C)on2)Cc2cnn(C)c21` (stereo not drawn), the cytotoxicity at 10 µM was found to be 6.22%.

Consider `O=C(c1ccccc1)N1CCC[C@]2(C[C@@H](OCc3ccncc3)CO2)C1`, for which the cytotoxicity at 10 µM is 5.25%.

As to `Cc1occc1C(=O)NCC1OCCc2cn(C)nc21` (stereo not drawn), the cytotoxicity at 10 µM is 4.33%. In the case of `O=C(Cc1ccsc1)N1CCCC2(COCCN(CC3CC3)C2)C1` (stereo not drawn) it was -127%; in that of `COc1ccc(C(=O)N2CC[C@@H]3[C@H](CC2)N(C)CCS3(=O)=O)cc1`, -117%. Next, `Cc1ccc(CN2CCC3(CC2)CCN(Cc2ccco2)CC3)cc1`: 2.44%.

On to `O=C(NCCNS(=O)(=O)N1CCCCCC1)c1ncccc1O`, for which the cytotoxicity at 10 µM was -6.11%.

Values taken from ChEMBL document CHEMBL4513216, “Probing the Open Global Health Chemical Diversity Library for Multistage-Active Starting Points for Next-Generation Antimalarials” (ACS Infect Dis, 2020).
